Measurements taken from ChEMBL document CHEMBL1152574, “Novel 2H-isoquinolin-3-ones as antiplasmodial falcipain-2 inhibitors” (Bioorg Med Chem, 2009).

What was measured:
[1] = Inhibition of Plasmodium falciparum falcipain-2
Outline: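 Recombinant FP-2 in 100 mM sodium acetate pH 5.5, 10 mM DTT, substrate Cbz-Phe-Arg-AMC; reversibility screen at 100 µM with E-64 control, then continuous progress-curve assays with 0–100 µM inhibitor; fluorescence ex 365/em 460 nm; run twice; Ki from Dixon plot, corrected to zero substrate using Km 21.5 µM.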

Procathepsin L = Procathepsin L (Homo sapiens, UniProt P07711); test: Inhibition of human cathepsin L
Cathepsin B = Cathepsin B (Homo sapiens, UniProt P07858); test: Inhibition of human cathepsin B
Plasmodium falciparum = test: Antiplasmodial activity against Plasmodium falciparum FcBR; format: functional, organism-based; settings: FCBR/Columbia
Outline: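 Synchronized ring-stage parasites (strain FCBR) grown in human RBC (A Rh+), RPMI 1640 with 25 mM HEPES, 20 mM bicarbonate, 0.5% AlbuMAX I, 2.5% hematocrit, 37 °C under 94% N₂/1% O₂/5% CO₂; plated at 1% parasitemia with compounds (DMSO stock diluted 10-fold in 50% ethanol), 100–0.0488 µM, in quadruplicate; 50% ethanol as negative control; dose-dependent effect on development quantified.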

Rhodesain = Rhodesain (Trypanosoma brucei rhodesiense, UniProt Q95PM0); test: Inhibition of Trypanosoma brucei rhodesiense rhodesain
Outline: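 Continuous fluorometric progress-curve assay in 100 mM sodium acetate, pH 5.5, with 10 mM DTT. Substrate is Cbz-Phe-Arg-AMC (40 or 10, depending on enzyme). Inhibitors come from DMSO stocks, at increasing concentrations up to 100. AMC read at ex 365/em 460 nm, each assay run twice. Kiapp is taken from a Dixon plot and corrected to zero substrate with Km to give Ki.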

Sequence of Rhodesain (Q95PM0 whole entry): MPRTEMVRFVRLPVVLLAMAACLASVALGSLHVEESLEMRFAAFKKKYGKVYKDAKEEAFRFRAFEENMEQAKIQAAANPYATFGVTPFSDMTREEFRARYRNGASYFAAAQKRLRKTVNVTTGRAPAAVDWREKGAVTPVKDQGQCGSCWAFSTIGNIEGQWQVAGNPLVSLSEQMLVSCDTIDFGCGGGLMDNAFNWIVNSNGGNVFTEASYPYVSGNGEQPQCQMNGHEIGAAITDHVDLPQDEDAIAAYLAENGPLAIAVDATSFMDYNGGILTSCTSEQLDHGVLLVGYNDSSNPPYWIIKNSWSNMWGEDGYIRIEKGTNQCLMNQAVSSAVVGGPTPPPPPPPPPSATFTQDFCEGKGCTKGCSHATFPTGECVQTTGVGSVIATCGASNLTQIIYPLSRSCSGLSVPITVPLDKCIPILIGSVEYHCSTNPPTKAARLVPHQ
Sequence of Procathepsin L (P07711 whole entry): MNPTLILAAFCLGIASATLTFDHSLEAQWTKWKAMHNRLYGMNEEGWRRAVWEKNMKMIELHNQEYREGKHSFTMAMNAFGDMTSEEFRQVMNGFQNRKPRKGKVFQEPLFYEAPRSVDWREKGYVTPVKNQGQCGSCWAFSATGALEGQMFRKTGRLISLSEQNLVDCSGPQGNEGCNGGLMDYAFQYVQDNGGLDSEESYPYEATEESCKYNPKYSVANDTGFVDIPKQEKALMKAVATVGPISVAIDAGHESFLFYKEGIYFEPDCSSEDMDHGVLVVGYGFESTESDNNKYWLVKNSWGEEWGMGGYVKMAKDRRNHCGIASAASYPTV

| Ki (Cathepsin B) | Ki (Rhodesain) | Compound | Ki [1] [µM] | Ki (Procathepsin L) [µM] | Ki (Cathepsin B; read-out: Ki) [µM] | IC50 (Plasmodium falciparum) [µM] | Ki (Rhodesain; read-out: Ki) [µM] |
| --- | --- | --- | --- | --- | --- | --- | --- |
| – | – | CC(=O)Oc1cc2cc3c(cc2c(-c2ccc(N)cc2)n1)OCO3 | 19.7 | 13.6 | 6.7 | 58.8 | 38.3 |
| – | – | COc1ccc(-c2c3cc4c(cc3cc(=O)n2NC(=O)OC(C)(C)C)OCO4)cc1 | 24.4 | 4.1 | 7.5 | 7.7 | 19.4 |
| – | – | CCOC(=O)Nn1c(-c2ccc(OC)cc2)c2cc3c(cc2cc1=O)OCO3 | 62.7 | 7.7 | 16.7 | 8.4 | 9.4 |
| – | – | COc1ccc(-c2c3cc4c(cc3cc(=O)n2NC(=O)Nc2ccc(C(C)=O)cc2)OCO4)cc1 | 5.9 | 2.1 | 3.7 | 11.8 | 14 |
| Not Active | Not Active | COc1ccc(-c2c3cc(OC)c(OC)cc3cc(=O)n2NC(=O)OC(C)(C)C)cc1 | 40.3 | 39.7 | – | 9.3 | – |
| – | – | COc1ccc(-c2c3cc4c(cc3cc(=O)n2NC(=O)Nc2ccc(SC)cc2)OCO4)cc1 | 6.5 | 0.85 | 4 | > 100 | 18.7 |
| – | – | COc1ccc(-c2c3cc4c(cc3cc(=O)n2N)OCO4)cc1 | 15 | 7 | 16.3 | 25.5 | 6.3 |
| – | – | COc1ccc(-c2c3cc(OCc4ccccc4)c(OCc4ccccc4)cc3cc(=O)n2N)cc1 | 2.3 | 4.2 | 3.3 | 16.9 | 4 |
| – | – | Cc1cc2cc3c(cc2c(-c2ccc(N)cc2)n1)OCO3 | 7.3 | 8.7 | 6.9 | 38.8 | 19.4 |
| – | – | CC(C)C[C@H](NC(=O)[C@H]1O[C@@H]1C(=O)O)C(=O)NCCCCN=C(N)N [E-64] | 0.29 | – | 16 | – | – |
